{"source": "ChEMBL document CHEMBL1121965", "about": "“Nonsteroidal estrogens: synthesis and estrogen receptor binding affinity of derivatives of (3R*,4S*)-3,4-bis(4-hydroxyphenyl)hexane (hexestrol) and (2R*,3S*)-2,3-bis(4-hydroxyphenyl)pentane (norhexestrol) functionalized on the side chain” (J Med Chem, 1982)", "molecular_target": "Estrogen receptor (Ovis aries) (UniProt P49885+Q9TU15)", "assay": "The ratio of association constant for estrogen receptor using [3H]estradiol as a tracer, relative to estradiol", "format": "protein assay", "summary_of_the_method": "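Competitive binding: lamb uterine cytosol supplied estrogen receptor, [3H]estradiol served as tracer, and free tracer was removed from bound by charcoal-dextran adsorption. Relative association constants were expressed against estradiol set at 100.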", "data": [{"smiles": "CC[C@H](c1ccc(O)cc1)[C@@H](CO)c1ccc(O)cc1", "values": [{"measurement": "RAC", "result": 8.9}]}, {"smiles": "CC[C@H](c1ccc(O)cc1)[C@@H](CF)c1ccc(O)cc1", "values": [{"measurement": "RAC", "result": 129}]}, {"smiles": "CC[C@H](c1ccc(O)cc1)[C@@H](C(N)=O)c1ccc(O)cc1", "values": [{"measurement": "RAC", "result": 0.2}]}, {"smiles": "CCC(c1ccc(O)cc1)C(CCO)c1ccc(O)cc1", "note": "(centres undefined)", "values": [{"measurement": "RAC", "result": 15}]}, {"smiles": "CC[C@H](c1ccc(O)cc1)[C@@H](CC(N)=O)c1ccc(O)cc1", "values": [{"measurement": "RAC", "result": 0.09}]}, {"smiles": "CCC(c1ccc(O)cc1)C(C(=O)OC)c1ccc(O)cc1", "note": "(centres undefined)", "values": [{"measurement": "RAC", "result": 70}]}, {"smiles": "CCCCCOC(=O)C(c1ccc(O)cc1)C(CC)c1ccc(O)cc1", "note": "(centres undefined)", "values": [{"measurement": "RAC", "result": 61}]}, {"smiles": "CCCCCOC(=O)CC(c1ccc(O)cc1)C(CC)c1ccc(O)cc1", "note": "(centres undefined)", "values": [{"measurement": "RAC", "result": 3.8}]}, {"smiles": "CCCCC(=O)[C@@H](c1ccc(O)cc1)[C@H](CC)c1ccc(O)cc1", "values": [{"measurement": "RAC", "result": 81}]}, {"smiles": "CC[C@H](c1ccc(O)cc1)[C@@H](CC(=O)C[N+]#N)c1ccc(O)cc1", "values": [{"measurement": "RAC", "result": 2.8}]}, {"smiles": "CC[C@H](c1ccc(O)cc1)[C@@H](C(C)=O)c1ccc(O)cc1", "values": [{"measurement": "RAC", "result": 58}]}, {"smiles": "CCCCC(=O)C[C@@H](c1ccc(O)cc1)[C@H](CC)c1ccc(O)cc1", "values": [{"measurement": "RAC", "result": 9.4}]}, {"smiles": "CCC(c1ccc(O)cc1)C(CCF)c1ccc(O)cc1", "note": "(centres undefined)", "values": [{"measurement": "RAC", "result": 129}]}, {"smiles": "CCCCCNC(=O)C[C@@H](c1ccc(O)cc1)[C@H](CC)c1ccc(O)cc1", "values": [{"measurement": "RAC", "result": 0.15}]}, {"smiles": "CCC(c1ccc(O)cc1)C(CCI)c1ccc(O)cc1", "note": "(centres undefined)", "values": [{"measurement": "RAC", "result": 60}]}, {"smiles": "CC[C@H](c1ccc(O)cc1)[C@@H](CC(=O)OC)c1ccc(O)cc1", "values": [{"measurement": "RAC", "result": 19}]}, {"smiles": "CC[C@H](c1ccc(O)cc1)[C@@H](C)c1ccc(O)cc1", "values": [{"measurement": "RAC", "result": 137}]}, {"smiles": "CCC(c1ccc(O)cc1)C(CCBr)c1ccc(O)cc1", "note": "(centres undefined)", "values": [{"measurement": "RAC", "result": 71}]}, {"smiles": "CC[C@H](c1ccc(O)cc1)[C@@H](CBr)c1ccc(O)cc1", "values": [{"measurement": "RAC", "result": 150}]}, {"smiles": "CC[C@H](c1ccc(O)cc1)[C@@H](C(=O)C[N+]#N)c1ccc(O)cc1", "values": [{"measurement": "RAC", "result": 10.9}]}, {"smiles": "CC[C@H](c1ccc(O)cc1)[C@@H](CC(C)=O)c1ccc(O)cc1", "values": [{"measurement": "RAC", "result": 21}]}, {"smiles": "CCCCCNC(=O)[C@@H](c1ccc(O)cc1)[C@H](CC)c1ccc(O)cc1", "values": [{"measurement": "RAC", "result": 0.29}]}, {"smiles": "CC[C@H](c1ccc(O)cc1)[C@@H](CI)c1ccc(O)cc1", "values": [{"measurement": "RAC", "result": 127}]}, {"smiles": "CC[C@H](c1ccc(O)cc1)[C@@H](CC)c1ccc(O)cc1", "values": [{"measurement": "RAC", "result": 300}]}]}
